# From publication PMC2532710 (Nucleic Acids Research, 2008)
# Tests used:
# Oligo = experiment: 2-AP titration Kd, oligo; format: binding; settings: Kd ratio, n = 1
# In short: (§1)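 Each substrate carried 2-AP at strand 4, position 2 and was used at 0.1 μM in 20 mM Tris-HCl pH 7.8, 25 mM NaCl, 1 mM EDTA, 1.6% DMSO at 24°C. Peptide dimer added in 2-fold steps from 0.003125 μM, 3 min each. Excitation 315 nm, emission 330–430 nm. Adenine background subtracted, 365–375 nm averaged. Fc fitted by least squares to pooled 2–3 dilution series. Value given as Kd relative to HJ Kd.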
# HJ substrate [1] = experiment: dissociation from HJ; format: binding
# [2] = system: replication fork substrate; experiment: 2-AP fluorescence quenching, replication fork; format: binding
# In short: (§2)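 Substrates were annealed from oligos (boiled 5 min, slow-cooled), gel-purified on native 12% PAGE and quantified spectrophotometrically. After ≥10 min equilibration, emission was read at 330–430 nm (excitation 315 nm). Adenine-substituted spectra were subtracted, and fold decrease at 370 nm was taken versus no peptide.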
# protein-free HJ DNA = experiment: peptide/RecG band shift assay on HJ; format: binding; settings: read-out: dissociation constant (Kd) by band shift assay; peptide dimer, HJ
# [3] = system: central thymine bases of HJ; settings: bound to HJ; cited from earlier work
# [4] = system: fork substrate with only the lagging strand; experiment: 2-AP fluorescence quenching, lagging strand fork; format: binding
# In short: as §2
# Flayed fork = experiment: 2-AP titration Kd, flayed fork; format: binding; settings: Kd ratio, n = 1
# In short: as §1
# linear dsDNA = settings: cited from earlier work
# HJ substrate [5] = experiment: 2-AP fluorescence quenching, HJ substrate; format: binding; settings: for fold decrease in 2-AP fluorescence at 370 nm: HJ-1AP1 (central base)
# In short: as §2
substance,measurement,setting,value
(WRWYCR)2 (disulfide),Fold reduced versus HJ,Oligo,51.1
same,time for half of bound peptide to dissociate,"HJ substrate [1]; 0.015 μM (WRWYCR)2, 1 nM labeled HJ, 0.2 μM unlabeled HJ (200X), 4°C",More than an hour
same,dissociation slower than RecG,"HJ substrate [1]; peptide vs RecG, from HJ",about 2 X
same,fold decrease in 2-AP fluorescence at 370 nm,"[2]; Fork-1AP1 (central base), 0.05 μM dimer, 0.25:1",1.0 fold
same,fold decrease in 2-AP fluorescence at 370 nm,"[2]; Fork-1AP1 (central base), 0.2 μM dimer, 1:1",1.0 fold
same,fold decrease in 2-AP fluorescence at 370 nm,"[2]; Fork-1AP1 (central base), 0.8 μM dimer, 4:1",1.2 fold
same,fold decrease in 2-AP fluorescence at 370 nm,"[2]; Fork-3AP2, 0.2 μM dimer, 1:1",1.0 fold
same,fold decrease in 2-AP fluorescence at 370 nm,"[2]; Fork-3AP2, 1.6 μM dimer, 8:1",1.2 fold
same,fold decrease in 2-AP fluorescence at 370 nm,"[2]; Fork-4AP1 (central base), 0.05 μM dimer, 0.25:1",1.0 fold
same,fold decrease in 2-AP fluorescence at 370 nm,"[2]; Fork-4AP1 (central base), 1.6 μM dimer, 8:1",1.7 fold
same,fold decrease in 2-AP fluorescence at 370 nm,"[2]; Fork-4AP2 (central base), 0.05 μM dimer, 0.25:1",1.0 fold
same,fold decrease in 2-AP fluorescence at 370 nm,"[2]; Fork-4AP2 (central base), 0.2 μM dimer, 1:1",1.0 fold
same,fold decrease in 2-AP fluorescence at 370 nm,"[2]; Fork-4AP3, 0.05 μM dimer, 0.25:1",1.0 fold
same,fold decrease in 2-AP fluorescence at 370 nm,"[2]; Fork-4AP3, 0.2 μM dimer, 1:1",1.0 fold
same,fold decrease in 2-AP fluorescence at 370 nm,"[2]; Fork-4AP3, 0.8 μM dimer, 4:1",1.2 fold
same,fold decrease in 2-AP fluorescence at 370 nm,"[2]; Fork-4AP4, 0.05 μM dimer, 0.25:1",1.0 fold
same,fold decrease in 2-AP fluorescence at 370 nm,"[2]; Fork-4AP4, 0.2 μM dimer, 1:1",1.0 fold
same,fold decrease in 2-AP fluorescence at 370 nm,"[2]; Fork-4AP4, 0.8 μM dimer, 4:1",1.0 fold
same,fold decrease in 2-AP fluorescence at 370 nm,"[2]; Fork-4AP4, 1.6 μM dimer, 8:1",1.2 fold
same,Kd,protein-free HJ DNA,12.5 nM
same,increase in KMnO4 sensitivity of central thymine bases,[3],~2 fold
same,fold decrease in 2-AP fluorescence at 370 nm,"[4]; Lag-1AP1 (central base), 0.05 μM dimer, 0.25:1",1.0 fold
same,fold decrease in 2-AP fluorescence at 370 nm,"[4]; Lag-1AP1 (central base), 0.2 μM dimer, 1:1",1.0 fold
same,fold decrease in 2-AP fluorescence at 370 nm,"[4]; Lag-1AP1 (central base), 0.8 μM dimer, 4:1",1.3 fold
same,fold decrease in 2-AP fluorescence at 370 nm,"[4]; Lag-1AP1 (central base), 1.6 μM dimer, 8:1",2.0 fold
same,2-AP quenching,"[4]; Lag-1AP1, 4- and 8-fold molar excess",quenched
same,2-AP quenching,[4]; Lag-3AP2,only very weak quenching
same,fold decrease in 2-AP fluorescence at 370 nm,"[4]; Lag-3AP2, 0.05 μM dimer, 0.25:1",1.0 fold
same,fold decrease in 2-AP fluorescence at 370 nm,"[4]; Lag-3AP2, 0.2 μM dimer, 1:1",1.0 fold
same,fold decrease in 2-AP fluorescence at 370 nm,"[4]; Lag-4AP1 (central base), 0.05 μM dimer, 0.25:1",1.0 fold
same,fold decrease in 2-AP fluorescence at 370 nm,"[4]; Lag-4AP1 (central base), 0.8 μM dimer, 4:1",1.3 fold
same,fold decrease in 2-AP fluorescence at 370 nm,"[4]; Lag-4AP1 (central base), 1.6 μM dimer, 8:1",1.9 fold
same,2-AP quenching,[4]; Lag-4AP1 and Lag-4AP2,quenched strongly
same,fold decrease in 2-AP fluorescence at 370 nm,"[4]; Lag-4AP2 (central base), 0.05 μM dimer, 0.25:1",1.0 fold
same,fold decrease in 2-AP fluorescence at 370 nm,"[4]; Lag-4AP2 (central base), 0.8 μM dimer, 4:1",1.3 fold
same,fold decrease in 2-AP fluorescence at 370 nm,"[4]; Lag-4AP2 (central base), 1.6 μM dimer, 8:1",1.6 fold
same,fold decrease in 2-AP fluorescence at 370 nm,"[4]; Lag-4AP3, 0.05 μM dimer, 0.25:1",1.0 fold
same,fold decrease in 2-AP fluorescence at 370 nm,"[4]; Lag-4AP3, 0.2 μM dimer, 1:1",1.0 fold
same,fold decrease in 2-AP fluorescence at 370 nm,"[4]; Lag-4AP3, 0.8 μM dimer, 4:1",1.2 fold
same,fold decrease in 2-AP fluorescence at 370 nm,"[4]; Lag-4AP3, 1.6 μM dimer, 8:1",1.3 fold
same,2-AP quenching,[4]; Lag-4AP3 and Lag-4AP4,quenched relatively weakly
same,fold decrease in 2-AP fluorescence at 370 nm,"[4]; Lag-4AP4, 0.05 μM dimer, 0.25:1",1.0 fold
same,fold decrease in 2-AP fluorescence at 370 nm,"[4]; Lag-4AP4, 0.2 μM dimer, 1:1",1.0 fold
same,fold decrease in 2-AP fluorescence at 370 nm,"[4]; Lag-4AP4, 1.6 μM dimer, 8:1",1.0 fold
same,Fold reduced versus HJ,Flayed fork,43.9
same,interaction with linear dsDNA,linear dsDNA,not with linear dsDNA
same,binding to dsDNA,linear dsDNA; high concentrations,binds to dsDNA nonspecifically at high concentrations
same,quenching of four central 2-AP bases,HJ substrate [5]; 4-fold excess of peptide dimer over substrate,at least 1.6 fold
same,fold decrease in 2-AP fluorescence at 370 nm,"HJ substrate [5]; 0.2 μM dimer, 1:1",1.2 fold
same,fold decrease in 2-AP fluorescence at 370 nm,"HJ substrate [5]; 0.8 μM dimer, 4:1",1.6 fold
